Measurements taken from publication PMC11293336 (Cell Reports Medicine, 2024).

What was measured:
[1] = tested on: patients with recurrent high-grade glioma; assay: Dose-limiting toxicities and adverse events of oral terameprocol, GATOR trial; type: in vivo, human
Procedure, shortened: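 Patients ≥18 y with recurrent supratentorial grade III–IV glioma took oral capsules once daily, days 1–5 every 28 days, fasted; an amended cohort took 6,000 mg/day with a meal within 30 min. 3+3 escalation over 1,200–6,000 mg/day. DLT window was the first 4 weeks: ANC <500/μL, platelets <25,000/μL, febrile neutropenia, hematologic toxicity preventing >80% of dose, grade 3–4 seizure/intracranial hemorrhage, grade 3 QTcF. AEs CTCAE-graded.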

[2] = tested on: advanced refractory solid tumors; settings: intravenous; cited from earlier work
[3] = DLT, 2,400 mg/day EXP (expanded dose cohort), N=4
[4] = DLT, 6,000 mg/day with meal, N=4
[5] = related to terameprocol, all cycles, N = 19

Structure (SMILES): COc1ccc(C[C@@H](C)[C@@H](C)Cc2ccc(OC)c(OC)c2)cc1OC [terameprocol, meso-tetra-O-methyl nordihydroguaiaretic acid]
- % of patients with DLT per dose level ([1]; 1,200 mg/day, N=3): 0%
- % of patients with DLT per dose level ([1]; 2,400 mg/day EXP (expanded dose cohort), N=4): 0%
- % of patients with DLT per dose level ([1]; 2,400 mg/day, N=3): 33%
- % of patients with DLT per dose level ([1]; 3,600 mg/day, N=3): 0%
- % of patients with DLT per dose level ([1]; 6,000 mg/day with meal, N=4): 0%
- % of patients with DLT per dose level ([1]; 6,000 mg/day, N=3): 0%
- tolerability of oral terameprocol ([1]; 1,200-6,000 mg/day, days 1–5 every 28 days): without major toxicities and generally well tolerated and safe and well tolerated
- patients who experienced DLT ([1]; DL2fasted 2,400 mg/day cohort): 1/3
- DLT ([1]; DL3fasted 3,600 mg/day, three patients): no DLTs
- DLT ([1]; DL4fasted 6,000 mg/day, three patients): no DLTs
- DLT ([1]; DL4fed 6,000 mg/day with food): No DLTs
- <80% of expected terameprocol dose due to hematologic toxicity ([1]; DLT, 1,200 mg/day, N=3): 0
- Febrile neutropenia ([1]; DLT, 1,200 mg/day, N=3): 0
- Grade 3–4 non-hematologic toxicity ([1]; DLT, 1,200 mg/day, N=3): 0
- Grade 3–4 seizure or intracranial hemorrhage ([1]; DLT, 1,200 mg/day, N=3): 0
- Platelets <25,000/mm^3 ([1]; DLT, 1,200 mg/day, N=3): 0
- <80% of expected terameprocol dose due to hematologic toxicity [1, 3]: 0
- Febrile neutropenia [1, 3]: 0
- Grade 3–4 non-hematologic toxicity [1, 3]: 0
- Grade 3–4 seizure or intracranial hemorrhage [1, 3]: 0
- Platelets <25,000/mm^3 [1, 3]: 0
- <80% of expected terameprocol dose due to hematologic toxicity ([1]; DLT, 2,400 mg/day, N=3): 0
- Febrile neutropenia ([1]; DLT, 2,400 mg/day, N=3): 0
- Grade 3–4 non-hematologic toxicity ([1]; DLT, 2,400 mg/day, N=3): 1
- Grade 3–4 seizure or intracranial hemorrhage ([1]; DLT, 2,400 mg/day, N=3): 0
- Platelets <25,000/mm^3 ([1]; DLT, 2,400 mg/day, N=3): 0
- <80% of expected terameprocol dose due to hematologic toxicity ([1]; DLT, 3,600 mg/day, N=3): 0
- Febrile neutropenia ([1]; DLT, 3,600 mg/day, N=3): 0
- Grade 3–4 non-hematologic toxicity ([1]; DLT, 3,600 mg/day, N=3): 0
- Grade 3–4 seizure or intracranial hemorrhage ([1]; DLT, 3,600 mg/day, N=3): 0
- Platelets <25,000/mm^3 ([1]; DLT, 3,600 mg/day, N=3): 0
- <80% of expected terameprocol dose due to hematologic toxicity [1, 4]: 0
- Febrile neutropenia [1, 4]: 0
- Grade 3–4 non-hematologic toxicity [1, 4]: 0
- Grade 3–4 seizure or intracranial hemorrhage [1, 4]: 0
- Platelets <25,000/mm^3 [1, 4]: 0
- <80% of expected terameprocol dose due to hematologic toxicity ([1]; DLT, 6,000 mg/day, N=3): 0
- Febrile neutropenia ([1]; DLT, 6,000 mg/day, N=3): 0
- Grade 3–4 non-hematologic toxicity ([1]; DLT, 6,000 mg/day, N=3): 0
- Grade 3–4 seizure or intracranial hemorrhage ([1]; DLT, 6,000 mg/day, N=3): 0
- Platelets <25,000/mm^3 ([1]; DLT, 6,000 mg/day, N=3): 0
- patients off treatment due to toxicity ([1]; all dose levels): No patients
- DLT ([1]; dose expansion at DL2fasted 2,400 mg/day, three additional patients): no additional DLTs
- Alanine aminotransferase increased, Grade 1 [1, 5]: 2 (10.5%) No. of patients (%)
- Alanine aminotransferase increased, Total [1, 5]: 2 (10.5%) No. of patients (%)
- Anemia, Grade 1 [1, 5]: 4 (21.1%) No. of patients (%)
- Anemia, Total [1, 5]: 4 (21.1%) No. of patients (%)
- Anorexia, Grade 1 [1, 5]: 2 (10.5%) No. of patients (%)
- Anorexia, Grade 2 [1, 5]: 1 (5.3%) No. of patients (%)
- Anorexia, Total [1, 5]: 3 (15.8%) No. of patients (%)
- Arthralgia, Grade 1 [1, 5]: 1 (5.3%) No. of patients (%)
- Arthralgia, Total [1, 5]: 1 (5.3%) No. of patients (%)
- Aspartate aminotransferase increased, Grade 1 [1, 5]: 1 (5.3%) No. of patients (%)
- Aspartate aminotransferase increased, Total [1, 5]: 1 (5.3%) No. of patients (%)
- Blood bilirubin increased, Grade 1 [1, 5]: 1 (5.3%) No. of patients (%)
- Blood bilirubin increased, Total [1, 5]: 1 (5.3%) No. of patients (%)
- Constipation, Grade 1 [1, 5]: 1 (5.3%) No. of patients (%)
- Constipation, Total [1, 5]: 1 (5.3%) No. of patients (%)
- Diarrhea, Grade 1 [1, 5]: 2 (10.5%) No. of patients (%)
- Diarrhea, Total [1, 5]: 2 (10.5%) No. of patients (%)
- Electrocardiogram QT corrected interval prolonged, Grade 3 [1, 5]: 1 (5.3%) No. of patients (%)
- Electrocardiogram QT corrected interval prolonged, Total [1, 5]: 1 (5.3%) No. of patients (%)
- Fatigue, Grade 1 [1, 5]: 2 (10.5%) No. of patients (%)
- Fatigue, Grade 2 [1, 5]: 2 (10.5%) No. of patients (%)
- Fatigue, Total [1, 5]: 4 (21.1%) No. of patients (%)
- Fever, Grade 1 [1, 5]: 1 (5.3%) No. of patients (%)
- Fever, Total [1, 5]: 1 (5.3%) No. of patients (%)
- Gastrointestinal pain, Grade 1 [1, 5]: 1 (5.3%) No. of patients (%)
- Gastrointestinal pain, Total [1, 5]: 1 (5.3%) No. of patients (%)
- Hyperglycemia, Grade 1 [1, 5]: 1(5.3%) No. of patients (%)
- Hyperglycemia, Total [1, 5]: 1 (5.3%) No. of patients (%)
- Hyperkalemia, Grade 2 [1, 5]: 1 (5.3%) No. of patients (%)
- Hyperkalemia, Total [1, 5]: 1 (5.3%) No. of patients (%)
- Hypernatremia, Grade 1 [1, 5]: 1 (5.3%) No. of patients (%)
- Hypernatremia, Total [1, 5]: 1 (5.3%) No. of patients (%)
- Hypertension, Grade 1 [1, 5]: 1 (5.3%) No. of patients (%)
- Hypertension, Total [1, 5]: 1 (5.3%) No. of patients (%)
- Hypocalcemia, Grade 1 [1, 5]: 1 (5.3%) No. of patients (%)
- Hypocalcemia, Total [1, 5]: 1 (5.3%) No. of patients (%)
- Hypokalemia, Grade 1 [1, 5]: 1 (5.3%) No. of patients (%)
- Hypomagnesemia, Grade 1 [1, 5]: 3 (15.8%) No. of patients (%)
- Hypomagnesemia, Grade 2 [1, 5]: 1 (5.3%) No. of patients (%)
- Hypomagnesemia, Total [1, 5]: 4 (21.1%) No. of patients (%)
- Hyponatremia, Grade 1 [1, 5]: 3 (15.8%) No. of patients (%)
- Hyponatremia, Total [1, 5]: 3 (15.8%) No. of patients (%)
- Hypophosphatemia, Grade 1 [1, 5]: 1 (5.3%) No. of patients (%)
- Hypophosphatemia, Total [1, 5]: 1 (5.3%) No. of patients (%)
- Lymphocyte count decreased, Grade 2 [1, 5]: 1 (5.3%) No. of patients (%)
- Lymphocyte count decreased, Grade 3 [1, 5]: 1 (5.3%) No. of patients (%)
- Lymphocyte count decreased, Total [1, 5]: 2 (10.5%) No. of patients (%)
- Mouth sores, Grade 1 [1, 5]: 1 (5.3%) No. of patients (%)
- Mouth sores, Total [1, 5]: 1 (5.3%) No. of patients (%)
- Muscle cramp, Grade 1 [1, 5]: 1 (5.3%) No. of patients (%)
- Muscle cramp, Total [1, 5]: 1 (5.3%) No. of patients (%)
- Muscle weakness lower limb, Grade 1 [1, 5]: 1 (5.3%) No. of patients (%)
- Muscle weakness lower limb, Total [1, 5]: 1 (5.3%) No. of patients (%)
- Nausea, Grade 1 [1, 5]: 3 (15.8%) No. of patients (%)
- Nausea, Total [1, 5]: 3 (15.8%) No. of patients (%)
- Platelet count decreased, Grade 1 [1, 5]: 1 (5.3%) No. of patients (%)
- Platelet count decreased, Total [1, 5]: 1 (5.3%) No. of patients (%)
- Rash, maculopapular, Grade 1 [1, 5]: 1 (5.3%) No. of patients (%)
- Rash, maculopapular, Total [1, 5]: 1 (5.3%) No. of patients (%)
- Vomiting, Grade 1 [1, 5]: 2 (10.5%) No. of patients (%)
- Vomiting, Total [1, 5]: 2 (10.5%) No. of patients (%)
- Weight loss, Grade 1 [1, 5]: 1 (5.3%) No. of patients (%)
- Weight loss, Total [1, 5]: 1 (5.3%) No. of patients (%)
- dose at which DLT was demonstrated [2]: 3,300 mg/day
- partial response [2]: 1/29
- stable disease [2]: 6/29
